From PubChem BioAssay
Ins promoter up – MIN6 insulin promoter up-regulation; actives 0.3% (n = 190,000); MIN6 insulin promoter-GFP reporter, high-content imaging; active compounds read high; z-score at 5 µM;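 active means z-score above 3 at 5 µM with at least 500 cells counted in the well; inconclusive means wells under 500 cells, flagged as cytotoxic or low count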
Dynein transport – dynein cargo transport inhibition | 3617.4 mouse cells, GR-EGFP nuclear translocation imaging; test concentration mostly 20 µM; stimulated with dexamethasone, 1 µM; active compounds read low | z-score, hits read low | actives 0.47% (n = 220,000);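 active means plate z-score of nuclear minus cytoplasmic receptor signal below a set negative limit, without overly bright fluorescence or cell loss, cut at about -3.5 in these data, passing the limit was not always enough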;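 further: z-score of nuclear minus cytoplasmic ring GR-EGFP intensity difference per well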
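medium = tetracycline-free induction medium containing charcoal-stripped FBS | also added = 1.0 µM final dexamethasone stimulus | schedule = 48 h induction, 1 h compound, 30 min dex at 37 °C | technique = fixed, Hoechst-stained cells imaged at 10x for EGFP | measure = GR-EGFP nuclear translocation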
Autophagy mod – autophagy modulation, high-content screen; MEF GFP-LC3 puncta imaging; test concentration mostly 10 µM; calls only at 10 µM (by protocol); actives 0.98% (n = 190,000);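 active means percentage of spot-positive cells more than 3 SD above its plate mean, without a fluorescence outlier flag or 80% toxicity; inconclusive means no clear call, values can overlap the other calls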
Insulin prom inh – TRM-6 insulin promoter activity inhibition; TRM-6 cells (human fetal islet line), insulin promoter-eGFP reporter, imaging; reporter expression induced with tamoxifen; inhibition, % at 2 µM; actives 0.9% (n = 130,000); AID 1273;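 active means inhibition above the mean plus 3 SD, with well images judged a real hit on visual review, cut at about 60% in these data, passing the limit was not always enough; inconclusive means inhibition over the cutoff but images rejected on review; inactive means inhibition not above the cutoff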
Large screens that a line does not name were inactive. The list is not random: actives were taken first. Their share in the collection is about 2%.

Cc1ccc([N+](=O)[O-])cc1NC(=O)c1cccs1	Ins promoter up 3.2 (no result: Insulin prom inh)
Clc1nssc1=Nc1ccccc1	none
CC(C)Nc1nc(NC(C)C)nc(N(C)C#N)n1	Insulin prom inh 77
Cc1nc(=O)c(-c2ccccc2)c(C)n1-c1ccc(O)cc1	Insulin prom inh 100
COc1ccc(CCN=C(C)C2=C(O)C(c3ccccc3)OC2=O)cc1OC (stereo not drawn)	none
Cc1nnc(SCC(=O)NC(=O)Nc2ccc3c(c2)OCCO3)s1	Autophagy mod active (no result: Insulin prom inh)
O=[N+]([O-])c1cnc(Sc2ccncn2)s1	Ins promoter up inconclusive, Dynein transport -5.1 (no result: Autophagy mod, Insulin prom inh)
COc1ccccc1-n1c(SCC(=O)Nc2cc(C)on2)nc2c(c1=O)SCC2	Autophagy mod active
COCCNC(=O)c1c(NC(=O)c2nc(SC)ncc2Cl)sc2c1CCCC2	Autophagy mod active (no result: Insulin prom inh)
COC1=CCC2([N+](=O)[O-])CN(CCO)CC1([N+](=O)[O-])C2 (stereo not drawn)	Ins promoter up 3.03
Cc1cc(C)c2[nH]c(O)c(N=NC3=NC(=O)CS3)c2c1	none (no result: Ins promoter up, Autophagy mod, Insulin prom inh)
Cc1ccc(Cn2nnnc2CN2CCC(O)(c3cccnc3)CC2)cc1	Insulin prom inh 79
CCN1CCN(CCCN(Cc2ccco2)C(=S)Nc2cccc(Cl)c2C)CC1	Autophagy mod active (no result: Insulin prom inh)
Cc1cc(C)n(-c2cccc(Cl)c2)c(=O)c1C#N	Autophagy mod active (no result: Insulin prom inh)
CCn1c(SCC(=O)OC(C)C)nnc1-c1ccccc1OC	none (no result: Insulin prom inh)
C/C(=N\NC(=S)NC1CCCCC1)c1ccc(C#N)cc1	Autophagy mod active (no result: Insulin prom inh)
COCc1cc(C)nc(OCC(=O)N/N=C/c2ccc(-c3cc([N+](=O)[O-])ccc3Cl)o2)c1C#N	none (no result: Ins promoter up)
CCCc1c2ccccc2nc2ccccc12	Insulin prom inh 85
CCN(CC)C(=O)Cn1c(=O)c2ccccc2n2c(=S)sc(-c3cccc(C)c3)c12	Autophagy mod active (no result: Insulin prom inh)
COc1cccc(C(C)NC(=O)Nc2ccccc2Cl)c1 (stereo not drawn)	none
O=C(COc1ccc(Cl)cc1)NCc1nnc(SCC(=O)Nc2ccccc2F)o1	none
CCOC(=O)c1ccc(NC(=O)Cn2ncc(Cl)c(Cl)c2=O)cc1	Ins promoter up inconclusive, Dynein transport -4.2, Autophagy mod active
CCCN1C(=O)/C(=C/c2c(N3CCNC(=O)C3CC(=O)OC)nc3c(C)cccn3c2=O)SC1=S (stereo not drawn)	Ins promoter up 6.5 (no result: Autophagy mod, Insulin prom inh)
CCCCCCCCn1ccc(=N)cc1	none (no result: Autophagy mod, Insulin prom inh)
Cc1cc(N=Nc2ccc(C)c(N=Nc3cc(C)c(N)cc3N)c2)c(N)cc1N	none (no result: Autophagy mod, Insulin prom inh)
CCN(CC)C(=O)CSc1nc(-c2ccccc2)ccc1C#N	none (no result: Insulin prom inh)
Cn1cnc(S(=O)(=O)Nc2ccccc2C(=O)NCC2CC2)c1	none (no result: Autophagy mod, Insulin prom inh)
Cc1ccc(SCC(=O)NC(=O)NCCC(C)C)c(C)c1	none
CCOc1ccc2nc(N3C(=O)/C(=C/c4ccc(Cl)cc4)NC3=S)sc2c1	Autophagy mod active (no result: Insulin prom inh)
CC(=O)c1ccc(NC(=O)C2Cc3ccccc3CN2C(=O)c2ccccc2)cc1 (stereo not drawn)	none (no result: Insulin prom inh)
CCNc1nc(NC(C)C)nc(ON=C(C)C)n1	none
O=Nc1c(O)n(Cc2ccc(Cl)cc2)c2ccccc12	Ins promoter up 3
CSCCC(N=C(NS(=O)(=O)c1ccc(C)cc1)c1ccccc1)C(=O)O (stereo not drawn)	none (no result: Autophagy mod, Insulin prom inh)
CC(CC(=O)N1CCN(c2ccc(C(F)(F)F)cn2)CC1)n1ccnc1 (stereo not drawn)	none (no result: Insulin prom inh)
CCc1cc(=O)oc2cc3occ(-c4ccc(OC)c(F)c4)c3cc12	Autophagy mod active
CCc1cccc(C)c1NC(=S)NCc1ccc2[nH]c(C)cc2c1	Insulin prom inh 70.7
O=C1c2cccc3c(N4CCCCC4)ccc(c23)C(=O)N1CCO	Autophagy mod active
COC(=O)C1CCN(C(c2ccc(OC)c(OC)c2)c2sc3nc(C)nn3c2O)CC1 (stereo not drawn)	none (no result: Insulin prom inh)
CC[N+]1(CC(O)COC2CC(C)CC(C)(C)C2)CCOCC1 (stereo not drawn)	none (no result: Autophagy mod, Insulin prom inh)
CCOC(=O)N1CCC(NC(=O)c2cc(S(=O)(=O)N3CCCC3)cn2C)CC1	none
Cc1ccc(/C=C/C(=O)NCc2ccccn2)o1	Insulin prom inh 65.5
CCSCc1nc2ccccn2c1Br	Insulin prom inh 76
O=[N+]([O-])c1ccc(Oc2cccc(F)c2)c2ccncc12	Autophagy mod active
Cc1nc(CSc2nnc(C)s2)cs1	Insulin prom inh 62
Clc1ccc(N=c2ssnc2Cl)cc1	Dynein transport -4.3 (no result: Ins promoter up)
CCc1ccc(NC(=O)CSc2nc3cc(C(=O)OC)ccc3c(=O)n2Cc2ccco2)cc1	none (no result: Insulin prom inh)
O=C(Cn1cnc2c(oc3ccccc32)c1=O)NCc1ccco1	Insulin prom inh 82
COc1ccc(NC(=O)/C=C/c2cc(Br)ccc2OC)cc1	none
Cc1ccc(Oc2coc3cc(OC(=O)c4cccs4)ccc3c2=O)cc1	none
O=C(NCCOc1nc(N2CCCCC2)nc(N2CCCCC2)n1)Nc1ccccc1	none (no result: Insulin prom inh)
O=C(NCCCn1ccnc1)c1cc([N+](=O)[O-])cc([N+](=O)[O-])c1	Insulin prom inh 73
Cc1cccc(C)c1NC(=O)Cn1nnc(-c2ccc(N3CCOCC3)cc2)n1	none
CC(C)=C1SC(N2CCN(c3ccc(Cl)cc3)CC2)=NC1=O	Insulin prom inh 71
CC(C)(CSc1nncn1N)NS(=O)(=O)c1ccc(Cl)cc1	Insulin prom inh 77
O=C(NC(c1ccccc1)c1ccccc1)c1ccc(=O)[nH]n1	none
CCOc1cccc(C2C(C#N)=C(N)Oc3cc(C)oc(=O)c32)c1OCC (stereo not drawn)	Insulin prom inh 81.8
COc1ccc2cc(/C=N/NC(=O)CN(c3ccccc3C)S(=O)(=O)c3ccccc3)c(Cl)nc2c1	Autophagy mod active
CCOC(=O)Cn1nc(C)c(NC(=O)COc2ccccc2[N+](=O)[O-])c1C	none
N#C/C(=C\c1ccc(Cl)cc1)C(=O)Nc1cccnc1	none (no result: Autophagy mod, Insulin prom inh)
Cc1ccc(/C=C/C(=O)NCc2ccco2)o1	none
CCCCCCCCNC(=S)NCCN1CCCCC1	none
CC(=O)NC(=S)Nc1ccc(NC(=O)COc2ccc(Cl)cc2)cc1	none (no result: Ins promoter up)
COC(=O)c1sccc1NC(=O)/C=C\c1ccc(Cl)cc1Cl	Autophagy mod active
CCCCN(CCCC)S(=O)(=O)c1c(C)[nH]c(=O)[nH]c1=O	Insulin prom inh 73
O=C(c1cccc(F)c1)n1nnc2ccccc21	Insulin prom inh 81
CCN1C(=O)/C(=C/C=C2/Sc3ccccc3N2CCO)SC1=S	none (no result: Insulin prom inh)
CCOc1ccc2ccccc2c1C(=O)N1CCN(c2ccccc2)CC1	Autophagy mod active
O=C(O)c1ccccc1C(=O)NCCc1c(C(=O)O)[nH]c2ccc(F)cc12	none (no result: Autophagy mod, Insulin prom inh)
Cc1ccc2cc3c(N)c(C(=O)N4CC(=O)Nc5ccccc54)sc3nc2c1	Autophagy mod active (no result: Ins promoter up)
CCOc1ccc(C2C(C(=O)c3cccs3)=C(O)C(=O)N2Cc2cccnc2)cc1 (stereo not drawn)	Autophagy mod active
